Reference: ChEMBL document CHEMBL1145056, “Structure-activity relationships of novel cyclic alpha-MSH/beta-MSH hybrid analogues that lead to potent and selective ligands for the human MC3R and human MC5R” (J Med Chem, 2003)
Positions of bridges follow the written chain, without caps; N, C: chain ends. Non-standard residues stand in square brackets, D forms with d. Residues, ends and D or L forms follow the SMILES beside them. d2Nal = N[C@H](Cc1ccc2ccccc2c1)C(=O)O

Tests used:
Melanocortin receptor 5 [1] = biological target: T1, Melanocortin receptor 5 (Homo sapiens, UniProt P33032); test: (§1) Effective concentration of peptide at 50% maximal cAMP generation; assay type: functional
T1 sequence (P33032 whole entry): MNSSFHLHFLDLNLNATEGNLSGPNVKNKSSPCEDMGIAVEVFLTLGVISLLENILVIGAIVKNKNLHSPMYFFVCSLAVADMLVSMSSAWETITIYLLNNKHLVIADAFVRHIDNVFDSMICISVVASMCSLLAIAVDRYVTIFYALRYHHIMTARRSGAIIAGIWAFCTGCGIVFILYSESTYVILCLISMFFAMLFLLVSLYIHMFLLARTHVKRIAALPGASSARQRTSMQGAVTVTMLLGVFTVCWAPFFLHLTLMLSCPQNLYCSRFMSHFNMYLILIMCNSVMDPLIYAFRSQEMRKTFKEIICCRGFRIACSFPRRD
Method in brief: (§2)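 Receptor-transfected human MCR HEK293 cells were seeded at 50 000 cells/well 48 h before the assay. The reaction was stopped with ice-cold Tris/EDTA, and lysates were boiled 15 min. cAMP was measured by competitive binding kit.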

Melanocortin receptor 3 [2] = biological target: T2, Melanocortin receptor 3 (Homo sapiens, UniProt P41968); test: as §1; assay type: functional; method in brief: as §2
T2 sequence (P41968 whole entry): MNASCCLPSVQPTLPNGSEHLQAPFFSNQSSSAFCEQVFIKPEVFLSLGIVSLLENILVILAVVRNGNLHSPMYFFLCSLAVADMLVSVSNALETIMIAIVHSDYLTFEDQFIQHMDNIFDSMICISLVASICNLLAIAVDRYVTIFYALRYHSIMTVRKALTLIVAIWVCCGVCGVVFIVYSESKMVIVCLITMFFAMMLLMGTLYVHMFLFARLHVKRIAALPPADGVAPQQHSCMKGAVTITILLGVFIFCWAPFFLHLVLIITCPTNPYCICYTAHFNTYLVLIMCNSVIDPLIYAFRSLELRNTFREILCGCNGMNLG

Melanocortin receptor 3 [3] = biological target: T2, Melanocortin receptor 3; test: Inhibition of human Melanocortin 3 receptor
Melanocortin receptor 4 [4] = biological target: T3, Melanocortin receptor 4 (Homo sapiens, UniProt P32245); test: as §1; assay type: functional
T3 sequence (P32245 whole entry): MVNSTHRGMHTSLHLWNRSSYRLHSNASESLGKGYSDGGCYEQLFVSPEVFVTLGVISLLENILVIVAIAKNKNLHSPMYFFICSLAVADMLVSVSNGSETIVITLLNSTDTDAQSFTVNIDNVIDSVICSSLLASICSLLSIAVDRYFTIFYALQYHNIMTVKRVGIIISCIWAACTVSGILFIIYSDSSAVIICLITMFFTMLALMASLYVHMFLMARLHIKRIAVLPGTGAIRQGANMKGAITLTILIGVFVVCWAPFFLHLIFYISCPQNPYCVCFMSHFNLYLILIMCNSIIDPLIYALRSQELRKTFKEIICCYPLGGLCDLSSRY

Melanocortin receptor 4 [5] = biological target: T3, Melanocortin receptor 4; test: Inhibition of human melanocortin 4 receptor
Melanocortin receptor 5 [6] = biological target: T1, Melanocortin receptor 5; test: Inhibition of human melanocortin 5 receptor
Melanocortin receptor 4 [7] = biological target: T3, Melanocortin receptor 4; test: (§3) Effective concentration of peptide at 50% maximal cAMP generation (10e-10 to 10e-4 M); assay type: functional
Method in brief: as §2, with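 “assay. Cells were preincubated in EBSS with 0.5 mM IBMX for 1 min at 37 °C, then exposed to peptide (10^-10 to 10^-4 M) for 3 min at 37 °C.” for “assay.”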

Melanocortin receptor 5 [8] = biological target: T1, Melanocortin receptor 5; test: as §3; assay type: functional
Method in brief: as §2, with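 “assay. Cells were preincubated in EBSS with 0.5 mM IBMX for 1 min at 37 °C, then exposed to peptide (10^-10 to 10^-4 M) for 3 min at 37 °C.” for “assay.”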

Melanocortin receptor 3 [9] = biological target: T2, Melanocortin receptor 3; test: Inhibitory activity against human Melanocortin 3 receptor was determined
Method in brief: (§4)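 Whole-cell competition binding in HEK293 cells stably transfected with human MCRs (CMVneo vector), 50 000 cells/well seeded 48 h before. Binding buffer: MEM, 25 mM HEPES pH 7.4, 0.2% BSA, 1,10-phenanthroline, leupeptin, bacitracin. Cells were incubated with unlabeled peptide (10^-10 to 10^-4 M) and 0.1386 nM [125I-Tyr2]-[Nle4,D-Phe7]α-MSH for 40 min at 37 °C, then washed, lysed (NaOH/Triton X-100) and gamma-counted.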

Melanocortin receptor 4 [10] = biological target: T3, Melanocortin receptor 4; test: Inhibitory activity against human melanocortin receptor human Melanocortin 4 receptor was determined; method in brief: as §4
Melanocortin receptor 5 [11] = biological target: T1, Melanocortin receptor 5; test: Inhibitory activity against human melanocortin receptor human Melanocortin 5 receptor was determined; method in brief: as §4

Structure (SMILES)	EC50 (Melanocortin receptor 5 [1])	EC50 (Melanocortin receptor 3 [2])	IC50 (Melanocortin receptor 3 [3])	EC50 (Melanocortin receptor 4 [4])	IC50 (Melanocortin receptor 4 [5])	IC50 (Melanocortin receptor 5 [6])	EC50 (Melanocortin receptor 4 [7])	EC50 (Melanocortin receptor 5 [8])	Ki (Melanocortin receptor 3 [9])	Ki (Melanocortin receptor 4 [10])	Ki (Melanocortin receptor 5 [11])
CC(=O)N[C@@H]1CSSC[C@@H](C(=O)N2CCC[C@H]2C(=O)N2CCC[C@H]2C(=O)N[C@@H](CCCCN)C(=O)N[C@@H](CC(=O)O)C(N)=O)NC(=O)[C@H](Cc2c[nH]c3ccccc23)NC(=O)[C@H](CCCN=C(N)N)NC(=O)[C@@H](Cc2ccc3ccccc3c2)NC(=O)[C@H](Cc2c[nH]cn2)NC(=O)[C@H](CCC(=O)O)NC1=O		> 10000 nM	200 nM	> 10000 nM	3700 nM	26000 nM		880 nM			
CC(=O)N[C@@H]1C(=O)N[C@@H](CCC(=O)O)C(=O)N[C@@H](Cc2c[nH]cn2)C(=O)N[C@H](Cc2ccc3ccccc3c2)C(=O)N[C@@H](CCCN=C(N)N)C(=O)N[C@@H](Cc2c[nH]c3ccccc23)C(=O)N[C@H](C(=O)N2CCC[C@H]2C(=O)N2CCC[C@H]2C(=O)N[C@@H](CCCCN)C(=O)N[C@@H](CC(=O)O)C(N)=O)CSSC1(C)C	> 10000 nM	> 10000 nM	3 nM	> 10000 nM	750 nM	94 nM					
CC(=O)N[C@H]1CSSC[C@@H](C(=O)N2CCC[C@H]2C(=O)N2CCC[C@H]2C(=O)N[C@@H](CCCCN)C(=O)N[C@@H](CC(=O)O)C(N)=O)NC(=O)CNC(=O)[C@H](Cc2c[nH]c3ccccc23)NC(=O)[C@H](CCCNC(=N)N)NC(=O)[C@@H](Cc2ccc3ccccc3c2)NC(=O)[C@H](Cc2c[nH]cn2)NC(=O)[C@H](CCC(=O)O)NC1=O (Ac-CEH[d2Nal]RWGCPPKD-NH2; disulfide 1-8)									54 nM	3.1 nM	694 nM
CC(=O)N[C@H]1CC(=O)NCCCC[C@@H](C(=O)N2CCC[C@H]2C(=O)N2CCC[C@H]2C(=O)N[C@@H](CCCCN)C(=O)N[C@@H](CC(=O)O)C(N)=O)NC(=O)[C@H](Cc2c[nH]c3ccccc23)NC(=O)[C@H](CCCNC(=N)N)NC(=O)[C@@H](Cc2ccccc2)NC(=O)[C@H](Cc2c[nH]cn2)NC(=O)[C@H](CCC(=O)O)NC1=O	> 10000 nM	> 10000 nM	> 1000 nM	> 10000 nM	> 10000 nM	> 10000 nM					
CC(=O)N[C@H]1CSSC[C@@H](C(=O)N2CCC[C@H]2C(=O)N2CCC[C@H]2C(=O)N[C@@H](CCCCN)C(=O)N[C@@H](CC(=O)O)C(N)=O)NC(=O)[C@H](Cc2c[nH]c3ccccc23)NC(=O)[C@H](CCCN=C(N)N)NC(=O)[C@@H](Cc2ccc3ccccc3c2)NC(=O)[C@H](Cc2c[nH]cn2)NC(=O)[C@H](CCC(=O)O)NC1=O	190 nM	> 10000 nM	130 nM	6.1 nM	3.4 nM	180 nM					
CC(=O)N[C@H]1CSSC[C@H](C(=O)N2CCC[C@H]2C(=O)N2CCC[C@H]2C(=O)N[C@@H](CCCCN)C(=O)N[C@@H](CC(=O)O)C(N)=O)NC(=O)[C@H](Cc2c[nH]c3ccccc23)NC(=O)[C@H](CCCN=C(N)N)NC(=O)[C@@H](Cc2ccc3ccccc3c2)NC(=O)[C@H](Cc2c[nH]cn2)NC(=O)[C@H](CCC(=O)O)NC1=O	> 10000 nM	> 10000 nM	2900 nM	> 10000 nM	40000 nM	15000 nM					
CC(=O)N[C@H]1CSSC[C@H](C(=O)N2CCC[C@H]2C(=O)N2CCC[C@H]2C(=O)N[C@@H](CCCCN)C(=O)N[C@@H](CC(=O)O)C(N)=O)NC(=O)[C@H](Cc2c[nH]c3ccccc23)NC(=O)[C@H](CCCNC(=N)N)NC(=O)[C@@H](Cc2ccccc2)NC(=O)[C@H](Cc2c[nH]cn2)NC(=O)[C@H](CCC(=O)O)NC1=O	> 10000 nM	> 10000 nM	5600 nM	> 10000 nM	> 10000 nM	10 nM					

The remaining lines, values ahead:

EC50 (Melanocortin receptor 5 [1])	EC50 (Melanocortin receptor 3 [2])	IC50 (Melanocortin receptor 3 [3])	EC50 (Melanocortin receptor 4 [4])	IC50 (Melanocortin receptor 4 [5])	IC50 (Melanocortin receptor 5 [6])	EC50 (Melanocortin receptor 4 [7])	EC50 (Melanocortin receptor 5 [8])	Ki (Melanocortin receptor 3 [9])	Ki (Melanocortin receptor 4 [10])	Ki (Melanocortin receptor 5 [11])	Structure (SMILES)
> 10000 nM	> 10000 nM	620 nM	> 10000 nM	37000 nM	73 nM						CC(=O)N[C@@H]1CSSC[C@@H](C(=O)N2CCC[C@H]2C(=O)N2CCC[C@H]2C(=O)N[C@@H](CCCCN)C(=O)N[C@@H](CC(=O)O)C(N)=O)NC(=O)[C@H](Cc2c[nH]c3ccccc23)NC(=O)[C@H](CCCNC(=N)N)NC(=O)[C@@H](Cc2ccccc2)NC(=O)[C@H](Cc2c[nH]cn2)NC(=O)[C@H](CCC(=O)O)NC1=O
> 10000 nM	> 10000 nM	31 nM		17000 nM	97000 nM	> 10000 nM					CC(=O)N[C@H]1CSSC[C@@H](C(=O)N2CCC[C@H]2C(=O)N2CCC[C@H]2C(=O)N[C@@H](CCCCN)C(=O)N[C@@H](CC(=O)O)C(N)=O)NC(=O)[C@H](Cc2c[nH]c3ccccc23)NC(=O)[C@H](CCCNC(=N)N)NC(=O)[C@@H](Cc2ccc3ccccc3c2)NC(=O)[C@@H]2CCCN2C(=O)[C@H](CCC(=O)O)NC1=O
> 10000 nM	2.8 nM	430 nM	6.3 nM	1100 nM	27000 nM						CC(=O)N[C@@H]1C(=O)N[C@@H](CCC(=O)O)C(=O)N[C@@H](Cc2c[nH]cn2)C(=O)N[C@H](Cc2ccccc2)C(=O)N[C@@H](CCCN=C(N)N)C(=O)N[C@@H](Cc2c[nH]c3ccccc23)C(=O)N[C@H](C(=O)N2CCC[C@H]2C(=O)N2CCC[C@H]2C(=O)N[C@@H](CCCCN)C(=O)N[C@@H](CC(=O)O)C(N)=O)CSSC1(C)C
	401 nM	> 1000 nM	> 10000 nM	3300 nM	200 nM		380 nM				CC(=O)N[C@H]1CSSC[C@@H](C(=O)N2CCC[C@H]2C(=O)N2CCC[C@H]2C(=O)N[C@@H](CCCCN)C(=O)N[C@@H](CC(=O)O)C(N)=O)NC(=O)[C@H](Cc2c[nH]c3ccccc23)NC(=O)[C@H](CCCNC(=N)N)NC(=O)[C@@H](Cc2ccccc2)NC(=O)[C@@H]2CCCN2C(=O)[C@H](CCC(=O)O)NC1=O
